The source made the active and inactive calls. No cut-off for these calls is given here. Where only a bound is given, the exact number is not on record here.

Data on twelve molecules can be found in ChEMBL document CHEMBL1158530, “Phosphate ester derivatives of homocamptothecin: synthesis, solution stabilities and antitumor activities” (Bioorg Med Chem, 2010).

Data set [1] concerns MDA-MB-435. Kind of data set: Cytotoxicity against human MDA-MB-435 cells after 72 hrs by MTT assay. Type of data set: functional, cell-based. The conditions noted are these: MDA-MB-435, 72 h. The procedure, abridged:
(§1)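 A549, MDA-MB-435 and LOVO cells seeded at 6000–10,000 per well. Treated in triplicate with graded drug concentrations for 72 h at 37 °C. Viability read by MTT; IC50 taken from the dose–response curve.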

Data set [2] deals with A549. Kind of data set: Cytotoxicity against human A549 cells after 72 hrs by MTT assay. The class given is functional, cell-based. The conditions noted are these: A549, 72 h. The method in brief: as §1
Data set [3] relates to LoVo. In words: Cytotoxicity against human LoVo cells after 72 hrs by MTT assay. Type of data set: functional, cell-based. The procedure, abridged: as §1
For data set [4], the species on record is Bos taurus. In words: Inhibition of calf thymus topoisomerase 1-mediated relaxation of Escherichia coli pBR322 plasmid DNA after 15 mins by cleavable complex assay. The method in brief: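 Calf thymus Topo I (0.5 U) incubated with 0.25 μg supercoiled pBR322 DNA in Topo I buffer with 0.1% BSA stock, with or without drug at 1, 10 and 50 μM, 37 °C for 15 min. Stopped with SDS (0.5% final). Products resolved on 0.8% agarose gel in TAE (120 V, 40 min), ethidium bromide stained, imaged under UV.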

Data set [5] relates to A549. Kind of data set: Antitumor activity against human A549 cells xenografted in BALB/c mouse assessed as inhibition of tumor growth at 25 mg/kg, ip relative to control. The conditions noted are these: route intraperitoneal, read-out: TGI. The class given is functional. The method in brief: (§2)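 Male BALB/c nude mice (18-20g) implanted subcutaneously in right axilla with A549 cells. Treatment started at day 17 when tumors reached about 100–300 mm³. Single ip injection on day 17, six mice per group, eight controls. Caliper length and width every 4 days, TV = 1/2 × a × b². Sacrificed day 35, tumors removed; growth inhibition relative to placebo controls.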

Data set [6] has as its system A549. In words: Antitumor activity against human A549 cells xenografted in ip dosed BALB/c mouse assessed as tumor regression. The class given is functional, organism-based. The method in brief: as §2
For data set [7], the species on record is Bos taurus. In words: Inhibition of calf thymus topoisomerase 1-mediated relaxation of Escherichia coli pBR322 plasmid DNA at 100 uM after 15 mins by cleavable complex assay. The method in brief: (§3)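 Calf thymus Topo I (0.5 U) with 0.25 μg supercoiled pBR322 in Topo I buffer containing BSA, with or without drug, 37 °C for 15 min. Stopped with 0.5% SDS final. Run on 0.8% agarose gel in TAE, 120 V for 40 min, stained with ethidium bromide, viewed under UV.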

For data set [8], the system named is A549. In words: Antitumor activity against human A549 cells xenografted in BALB/c mouse assessed as inhibition of tumor growth at 6.25 to 25 mg/kg, ip relative to control. Type of data set: functional. The conditions noted are these: dose mg/kg 6.25-25; route intraperitoneal. The method in brief:
as §2

The nature of data set [9]: Chemical stability assessed as compound remaining at pH 3.0 after 24 hrs by modified HPLC method. Conditions: buffer, read-out: Stability. Type of data set: physicochemical. The method in brief: (§4)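 Drug in DMSO (2 mM, 430 μL) added to 70 μL of aqueous solution preincubated 5 min at 37 °C. Samples held at 37 °C, pH 3.0 or pH 7.4. Percent of initial phosphate-form concentration followed by modified HPLC.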

The nature of data set [10]: Chemical stability assessed as compound remaining at pH 7.4 after 24 hrs by modified HPLC method. The class given is physicochemical. Conditions: buffer, read-out: Stability. The procedure, abridged:
as §4

The test system of data set [11] is A549. Kind of data set: Antitumor activity against human A549 cells xenografted in BALB/c mouse assessed as inhibition of tumor growth at 50 mg/kg, ip relative to control. Type of data set: functional. The conditions noted are these: route intraperitoneal, read-out: TGI. The method in brief:
as §2

The species entered for data set [12] is Bos taurus. In words: Inhibition of calf thymus topoisomerase 1-mediated relaxation of Escherichia coli pBR322 plasmid DNA at 1 uM after 15 mins by cleavable complex assay. The method in brief:
as §3

As for `CC[C@@]1(O)CC(=O)OCc2c1cc1n(c2=O)Cc2c-1nc1ccc(OP(=O)(OCC(F)(F)F)OCC(F)(F)F)cc1c2C`, the IC50 is 0.22 µM in data set [1], 15.5 µM in data set [2] and 5.42 µM in data set [3].
Take `CC[C@@]1(O)CC(=O)OCc2c1cc1n(c2=O)Cc2c-1nc1ccc(O)cc1c2C`: the values for the IC50 in data set [1], in data set [2] and in data set [3] were < 0.001 µM, 0.03 µM and 0.01 µM, respectively. Moreover, in data set [4], the inhibition result was “Dose-dependent effect”.
Consider `CC[C@@]1(O)CC(=O)OCc2c1cc1n(c2=O)Cc2c-1nc1ccc(OP(=O)(O)OCc3ccccc3)cc1c2C`, for which the IC50 in data set [1] is 10.8 µM; in [2] it was 29.4 µM; in data set [3], 9.31 µM.
On the same counts, the results for `CCOP(=O)(O)Oc1ccc2nc3c(c(C)c2c1)Cn1c-3cc2c(c1=O)COC(=O)C[C@]2(O)CC` are 5.26 µM, 11.4 µM and 7.24 µM.
With `CCCCOP(=O)(OCCCC)Oc1ccc2nc3c(c(C)c2c1)Cn1c-3cc2c(c1=O)COC(=O)C[C@]2(O)CC`, the IC50 in data set [1] was 0.51 µM; in [2], 2.84 µM; in data set [3], 0.91 µM. In addition, in [5], the inhibition in vivo at 25 mg/kg turned out to be 59%. Moreover, the Activity result in [6] is “Dose-dependent effect”. In addition, the inhibition entry in [7] is “Active”. Also, the TGI in data set [8] amounted to 25%. The remaining at 24 h in [9] was determined as 100%; in [10], 95%.
As to `CCOP(=O)(OCC)Oc1ccc2nc3c(c(C)c2c1)Cn1c-3cc2c(c1=O)COC(=O)C[C@]2(O)CC`, the half-maximal inhibitory concentration (IC50) in data set [1] was found to be 0.79 µM; in [2], 8.05 µM; in data set [3], 1.26 µM.
In the case of `CC[C@@]1(O)CC(=O)OCc2c1cc1n(c2=O)Cc2c-1nc1ccc(OP(=O)(OC(C)C)OC(C)C)cc1c2C`, the IC50 in data set [1] was 3.4 µM; in data set [2], 11.4 µM; in data set [3] it was 5.56 µM.
For `CCCCCOP(=O)(OCCCCC)Oc1ccc2nc3c(c(C)c2c1)Cn1c-3cc2c(c1=O)COC(=O)C[C@]2(O)CC`, the concentration for half-maximal inhibition (IC50) in data set [1] came to 0.72 µM; in data set [2], 2.3 µM; in [3], 1.19 µM. The inhibition in vivo at 50 mg/kg in [11] came to 42%. Also, in data set [6], the Activity result was “Dose-dependent effect”. The values for the remaining at 24 h in data set [9] and in [10] were 100% and 91%, respectively.
For `CCc1c2c(nc3ccc(OC(=O)N4CCC(N5CCCCC5)CC4)cc13)-c1cc3c(c(=O)n1C2)COC(=O)[C@]3(O)CC` [IRINOTECAN], the IC50 in [1] came to 1.14 µM; in data set [2] it was 4.61 µM; in data set [3], 4.99 µM. Further, the inhibition in vivo at 50 mg/kg in data set [11] was 51%.
Consider `CC[C@@]1(O)C(=O)OCc2c1cc1n(c2=O)Cc2cc3ccccc3nc2-1`, for which the inhibition entry in [12] is “inactive”.
`CC[C@@]1(O)C(=O)OCc2c1cc1n(c2=O)Cc2cc3c(CN(C)C)c(O)ccc3nc2-1` [TOPOTECAN]: the IC50 in data set [1] is < 0.001 µM; in data set [2], 0.04 µM; in data set [3], 0.02 µM.
Turning to `CCCCCCCCCCCCCCCCOP(=O)(OCCCCCCCCCCCCCCCC)Oc1ccc2nc3c(c(C)c2c1)Cn1c-3cc2c(c1=O)COC(=O)C[C@]2(O)CC`, the half-maximal inhibitory concentration (IC50) in [1], in [2] and in [3] was > 100 µM each time.
